About 770 (64%) of roughly 1,200 compounds were called active. So high a share suggests a set chosen from earlier hits. The list is a sample of the results. A number with no mark means an inactive call.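 Rule for the calls: active = percent activation of the STAT3 luciferase reporter above a set limit taken from the earlier primary screen (cut at about 130% in these data); inactive = the rest.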

The assay can be described thus: enhancers of IL-6 STAT3 signaling – U3A cells, luciferase, luminescence, confirmation (AID 1267).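 Note: 0% = background signal of medium plus substrate and 100% = median of IL-6 with DMSO wells.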 The following applies: U3A STAT3-luciferase reporter, IL-6 potentiation, at 5.7 µM, hits give high values, 100 means same as IL-6 alone, U3A cells lack STAT1. The gist of the method:
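Material: U3A STAT3::luc reporter cells; probe or stimulus: IL-6 stimulus at 33 ng/mL final; schedule: compound 1 h and IL-6 6 h, 37 °C; signal: luciferase reporter luminescence; evaluation: % potentiation versus median IL-6 plus DMSO wells, background-subtracted; controls: IL-6 + DMSO high control, media-only background; repeats: three replicates per compound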
Background: A reporter such as luciferase makes a cellular process visible.
`COc1ccc(C)cc1NC(=O)c1[nH]c(C)c(C(C)=O)c1C`: the potentiation (% of control) is 144% (active).
As for `C/C(=N\NC(=O)CNc1cccc2ccccc12)c1ccc(Br)s1`, the figure is 98.2%; as for `COc1ccc(-c2c3c(=O)n(C)c(=O)n(C)c3cn2-c2cccc(OC)c2)cc1`, 158% (active).
In the case of `CCNCc1cc2cc(C)ccc2[nH]c1=O`, the potentiation (% of control) is 120%.
Take `C=CCn1c(-c2ccccc2OCC)n[nH]c1=S`: the potentiation (% of control) is 178% (active).
To `COc1ccccc1C1C2=C(COC2=O)Nc2cc3c(cc21)OCO3` (stereo not given) belongs 124%; to `COc1ccc(C2c3[nH]c4ccccc4c3CCN2CCCn2cccn2)cc1C` (stereo not given), 142% (active); to `N#Cc1c(C(F)(F)F)cc(-c2ccc(Cl)cc2)nc1SCC(=O)O`, 159% (active).
As to `Cc1cccc(C(=O)Nc2nnc(Cc3c[nH]c4ccccc34)s2)c1`, the potentiation (% of control) was 150% (active).
On to `Fc1ccc2nc(-c3ccccc3)nc(SCc3nnc(-c4ccccc4)o3)c2c1`, for which the potentiation (% of control) is 132%.
As to `Oc1c(C=Nc2cccc3nsnc23)ccc2ccccc12`, the potentiation (% of control) is 129%.
As for `CCSc1nnc(-c2cc3c(s2)-c2ccccc2CC3)o1`, the potentiation (% of control) is 162% (active).
As to `CCOC(=O)c1c(-c2cccc(C)c2)csc1NC(=O)c1c(-c2ccccc2)noc1C`, the potentiation (% of control) was 122%.
`COc1nc(N=C(N)N)nc2c(C)cccc12`: the potentiation (% of control) was 144% (active).
To `O=C(C1CCN(S(=O)(=O)Cc2ccccc2)CC1)N1CCCc2ccccc21` belongs 118%.
For `COCCCNc1nc2c(-c3cccc(C(F)(F)F)c3)nnn2c2ccccc12`, the potentiation (% of control) was 134% (active).
Take `Oc1cccc2ccc(/C=C/c3ccc(Br)s3)nc12`: the potentiation (% of control) is 169% (active).
`Cc1ccc(OCc2nnc(SC3CCc4ccccc4C3=O)n2C)cc1` (stereo not given): the potentiation (% of control) is 151% (active).
To `Cc1ccc(NC(=O)c2cc([N+](=O)[O-])ccc2Cl)c(O)c1` belongs 158% (active); to `c1ccc(-c2cn3c(n2)CCc2ccc4cccnc4c2-3)cc1`, 139% (active).
For the molecule `Cc1csc2ncc(C(=O)N(Cc3ccccc3)c3ccccn3)c(=O)n12`, the potentiation (% of control) is 111%.
With `COc1cc(NS(=O)(=O)c2ccc(N/C=C(\C=O)c3nc4cc(Cl)ccc4o3)cc2)nc(OC)n1`, the potentiation (% of control) was 144% (active).
Turning to `COc1cccc(/C=C(/CC(=O)Nc2ccc(N3CCOCC3)cc2)c2nc3ccccc3s2)c1`, the potentiation (% of control) was 146% (active).
As to `CN1CCN(c2ccc([N+](=O)[O-])c(Sc3nc4ccccc4[nH]3)c2)CC1`, the potentiation (% of control) is 107%.
With `COC(=O)c1[nH]c2ccccc2c1NC(=O)CN1CCCc2ccccc21`, the potentiation (% of control) is 153% (active).
For the molecule `CSc1nc2sc3c(c2c(=O)[nH]1)CCc1ccccc1-3`, the potentiation (% of control) is 142% (active).
With `COc1cc(OC)cc(C(=O)N[C@H](C(=O)Nc2nc3ccccc3[nH]2)C(C)C)c1`, the potentiation (% of control) was 108%.
Regarding `CCCCC(=O)Nc1nc(C)c(-c2csc(Nc3ccc(Cl)cc3)n2)s1`, the potentiation (% of control) was 133%.
In the case of `O=c1[nH]c(CSc2ncc(-c3ccc(F)cc3)n2Cc2ccco2)nc2ccccc12`, the potentiation (% of control) is 122%.
With `COc1ccccc1-c1nnc(SCC(=O)N2CC(C)CC(C)C2)o1` (stereo not given), the potentiation (% of control) was 117%.
To `Cc1ccc(S(=O)(=O)Nc2nc3ccccc3nc2N2CCc3ccccc3C2)cc1` belongs 124%.
On to `Cc1ccc(/C=N/NC(=O)COc2ccccc2-c2ccccc2)cc1`, for which the potentiation (% of control) was 135% (active).
For `Cn1nc(-c2ccc(Cl)cc2)c2cc(C(=O)NCc3ccco3)sc21`, the potentiation (% of control) was 153% (active).
Take `COC(=O)c1[nH]c2cccc(C)c2c1NC(=O)CN1CCCc2ccccc21`: the potentiation (% of control) is 128%.
Regarding `CCOC(=O)N1CCN(CC(=O)Nc2cc(C)nn2-c2nc3ccccc3s2)CC1`, the potentiation (% of control) was 140% (active).
To `O=C(O)CS/C(=C\c1ccc(F)cc1)c1nc2ccccc2s1` belongs 132%; to `CN1C(=O)/C(=C\c2cc(Br)cs2)c2ccccc21`, 190% (active); to `Cc1ccc(C2=NN(C)c3nc4ccccc4n3C2)cc1`, 151% (active).
As to `O=[N+]([O-])c1ccc(N2CCN(S(=O)(=O)c3ccc4ccccc4c3)CC2)cc1NCc1ccco1`, the potentiation (% of control) was 123%.
Consider `Cc1ccc(N=Nc2c(C)[nH]n(-c3ccccc3)c2=O)cc1`, for which the potentiation (% of control) was 147% (active).
With `Cn1cccc1C(=O)Nc1nccs1`, the potentiation (% of control) is 132%.
With `O=C(NCc1ccco1)c1cccn2c(=O)c3c4c(sc3nc12)CCCC4`, the potentiation (% of control) is 128%.
Take `COc1ccc([N+](=O)[O-])cc1C1NN=C(c2cccc3ccccc23)S1` (stereo not given): the potentiation (% of control) is 138% (active).
For the molecule `OC(COc1ccc2ccccc2c1)CN1CCOCC1` (stereo not given), the potentiation (% of control) was 157% (active).
Consider `CSc1nc(N(C)NC(=O)c2cccc(C)c2)c2ccccc2n1`, for which the potentiation (% of control) is 112%.
As for `Cc1cccc(N(CC(=O)N=Nc2c(O)[nH]c3ccccc23)S(C)(=O)=O)c1C`, the figure is 129%; as for `CCOC(=O)C1CCN(c2ncnc3c2oc2ccc(Br)cc23)CC1`, 138% (active).
Turning to `NC(=O)CSc1c[nH]c2ccccc12`, the potentiation (% of control) was 165% (active).
`Cc1nc2ccccc2cc1O`: the potentiation (% of control) is 146% (active).
To `CCOC(=O)CN(C)Cc1c[nH]c2ccccc12` belongs 157% (active); to `CSCCC(NC(=O)c1ccco1)C(=O)OCC(=O)Nc1ncc(Cl)c(C)c1Cl` (stereo not given), 124%; to `Cc1ccc(-c2cc(C(=O)Nc3nn[nH]n3)c3ccccc3n2)c(C)c1`, 121%.
In the case of `COC(=O)c1[nH]c2ccccc2c1NS(=O)(=O)c1ccc(OC)cc1OC`, the potentiation (% of control) is 116%.
As for `O=C(O)CSCc1nc2ccccc2s1`, the figure is 154% (active).
As to `C/C(=N\c1nc2ccccc2n1C)c1cc(Cl)ccc1O`, the potentiation (% of control) was 118%.
On to `COc1ccc(Cl)cc1NC(=O)c1oc(C)nc1C`, for which the potentiation (% of control) is 147% (active).
In the case of `CCCS(=O)(=O)Nc1c(C(=O)O)[nH]c2ccccc12`, the potentiation (% of control) is 170% (active).
Take `CCn1c(SCC(=O)N/N=C/C=C/c2ccccc2[N+](=O)[O-])nnc1-c1ccccc1`: the potentiation (% of control) is 137% (active).
Regarding `COc1ccccc1N1CCN(C(=O)c2cc3c(-c4ccc(Cl)cc4)nn(C)c3s2)CC1`, the potentiation (% of control) was 125%.
For `O=C(Cc1c[nH]c2ccccc12)OCCOC(=O)Cc1c[nH]c2ccccc12`, the potentiation (% of control) was 121%.
Turning to `O=C(Nc1cc(C(F)(F)F)ccc1Cl)c1cc(C2CC2)on1`, the potentiation (% of control) was 145% (active).
Turning to `N#Cc1ccccc1NC(=O)COc1c(Br)cc(Br)c2cccnc12`, the potentiation (% of control) was 162% (active).
To `CC(C)CNC(=O)COC(=O)/C=C/c1ccccc1[N+](=O)[O-]` belongs 126%; to `Cc1nc(N=C(N)N)nc2c(C)cccc12`, 172% (active); to `CCOc1ccc(C2c3[nH]c4ccccc4c3CCN2Cc2cn(CC)nc2C)cc1` (stereo not given), 143% (active).
On to `COc1ccc(NC(=O)ON=C2c3ccccc3-c3ccccc32)cc1`, for which the potentiation (% of control) was 121%.
Consider `O=C1CCCN1CCCNc1ncnc2c1[nH]c1ccccc12`, for which the potentiation (% of control) is 144% (active).
On to `Oc1cccc(C2c3[nH]c4ccccc4c3CCN2Cc2cnn(-c3ccccc3)c2)c1` (stereo not given), for which the potentiation (% of control) is 137% (active).
Consider `Cc1ccc(Nc2nc(-c3sc(NC(=O)c4ccccc4)nc3C)cs2)cc1`, for which the potentiation (% of control) was 122%.
Consider `C=CCCC(=O)Nc1nc(C)c(-c2csc(Nc3ccc(Cl)cc3)n2)s1`, for which the potentiation (% of control) was 135% (active).
`COc1cccc(NC(=S)C(C#N)=C2N(C)c3ccccc3N2C)c1`: the potentiation (% of control) was 122%.
As for `COc1ccccc1-c1nnc(NC(=O)c2ccc3ncsc3c2)o1`, the figure is 147% (active).
Regarding `Cc1cccc(C(=O)N2CCc3c([nH]c4ccccc34)C2CC(C)C)n1` (stereo not given), the potentiation (% of control) is 159% (active).
On to `COc1ccc(/C=N/Nc2ncnc3sc4c(c23)CCCC4)cc1O`, for which the potentiation (% of control) is 114%.
As for `CC(=O)Nc1ccc(NC(=O)COc2ccccc2C(=O)Nc2cccc(Cl)c2Cl)cc1`, the figure is 143% (active).

The values are drawn from PubChem BioAssay AID1267 (The Scripps Research Institute Molecular Screening Center, 2008).
